# Only some compounds are listed: those with a hit (about 4.6% of all), similar ones and a draw of the others.
# OX1R antag-1 – blocks the human orexin 1 receptor | hit rate 0.43% among 330,000 | O43613 | CHO/OX1R cells, Fluo-8 calcium fluorescence, orexin A | inhibition, % at 5 µM | AID 434989;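 active means inhibition above its plate's threshold, mean inhibition of all tested compounds on the plate plus 3 SD, cut at about 37% in these data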;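 further: 0% = orexin A challenge wells and 100% = SB-334867-A antagonist wells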
# CHO parental Ca – signal in parental CHO cells, OX1R antagonist counter-screen | parental CHO-K1, ATP-induced calcium, Fluo-8 fluorescence | inhibition, % at 5.6 µM | hit rate 0.63% among 330,000 | AID 463079;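 active means inhibition above that plate's mean sample inhibition plus 3 SD, cut at about 26% in these data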;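 further: 0% = ATP-challenged DMSO wells and 100% = DMSO wells without ATP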
#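 Material – parental CHO cells · Reagent – ATP stimulus · Compound – single nominal dose of 5.6 µM per compound · Detection – Fluo-8 fluorescence · Read-out basis – percent inhibition of calcium signal · Controls – ATP-challenged DMSO wells low, unchallenged DMSO wells high · Repeats – no replicates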
# TAAR1 antag – antagonists of human TAAR1; CHO RD-HGA16 TAAR1, Fluo-8 calcium fluorescence, antagonist; inhibition, % at 3 µM; hit rate 1.5% among 360,000; AID 624466; Q96RJ0;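 active means inhibition above a per-plate cutoff, the mean inhibition of test compounds on that plate plus 3 SD, cut at about 49% in these data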;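 further: 0% = DMSO plus EC80 beta-PEA response and 100% = DMSO alone without agonist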
# Target sequence (Q96RJ0 whole entry, looked up): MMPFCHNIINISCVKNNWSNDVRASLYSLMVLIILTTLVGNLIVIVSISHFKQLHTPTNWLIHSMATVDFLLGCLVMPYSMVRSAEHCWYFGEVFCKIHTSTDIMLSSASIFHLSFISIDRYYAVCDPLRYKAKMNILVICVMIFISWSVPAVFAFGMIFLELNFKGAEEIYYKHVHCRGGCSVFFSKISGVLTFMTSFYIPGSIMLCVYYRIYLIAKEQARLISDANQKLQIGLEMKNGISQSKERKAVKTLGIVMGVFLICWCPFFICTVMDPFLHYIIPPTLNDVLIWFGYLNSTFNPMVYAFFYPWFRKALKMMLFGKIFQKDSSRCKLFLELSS
#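 Test system: RD-HGA16 CHO cells with stable hTAAR1 and Gα16 / Probe or stimulus: EC80 β-phenethylamine stimulus / Times: seeding 17-24 h prior, 75-min 37 °C, 30-min RT dye loading / Detection: Fluo-8 calcium-sensitive fluorescence / Read-out basis: % inhibition scaled between DMSO and EC80 PEA controls / Repeats: singlicate, one well per test compound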
# TAAR1 ag – agonists of human TAAR1. Q96RJ0. hit rate 0.99% among 360,000. activation, % at 3 µM. CHO RD-HGA16 TAAR1, Fluo-8 calcium fluorescence; vehicle wells 0%, saturating PEA agonist 100%. AID 624467;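 active means activation above the mean activation of all test compounds in the run plus 3 SD, cut at about 38% in these data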
#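 System: CHO-derived RD-HGA16 cells with stable Gα16 and human TAAR1. Times: 17-24 h plating, Fluo-8 75 min 37 °C, 30 min RT. Measured by: calcium-sensitive Fluo-8 signal, excitation 470-495, emission 515-575 nm. Read-out basis: % activation relative to PEA EC100 response. Control set: DMSO and PEA EC100. Repeats: no replicates (n 1).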
# OX1R antag-2 – blocks the human orexin 1 receptor | O43613 | OX1R-expressing cells, FRET antagonist read-out | inhibition, % at 6.6 µM | hit rate 1.8% among 330,000 | AID 485270; in the data active means inhibition mostly above about 38%, no sharp cut-off; inactive means mostly below about 40%;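 further: 0% = agonist challenge alone and 100% = reference antagonist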
# GPR7 antag – human neuropeptides B/W receptor 1 antagonism; hit rate 1.1% among 290,000; GPR7-expressing cells, fluorescence antagonist assay; inhibition, % at 4.4 µM; P48145; in the data active means inhibition above about 16%, passing the limit was not always enough;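 further: cells stimulated with the agonist NPW; 0% = agonist with vehicle and 100% = vehicle without agonist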
# Target sequence (P48145 whole entry, looked up): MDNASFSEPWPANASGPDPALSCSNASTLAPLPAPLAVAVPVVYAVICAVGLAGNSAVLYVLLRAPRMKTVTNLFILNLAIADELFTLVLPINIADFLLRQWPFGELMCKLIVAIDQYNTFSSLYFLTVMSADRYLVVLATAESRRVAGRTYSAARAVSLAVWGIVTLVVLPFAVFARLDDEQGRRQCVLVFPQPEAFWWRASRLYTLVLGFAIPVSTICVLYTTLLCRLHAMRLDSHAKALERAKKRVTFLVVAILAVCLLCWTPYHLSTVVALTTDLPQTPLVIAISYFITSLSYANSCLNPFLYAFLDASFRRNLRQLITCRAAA
# TAAR1 ag conf – confirmation of human TAAR1 agonists; shares compounds with TAAR1 ag; CHO RD-HGA16 TAAR1, Fluo-8 calcium fluorescence; scaled: DMSO 0%, maximal phenethylamine 100%; activation, % at 3 µM; hit rate 82% among 2,400; AID 651783;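 active means activation above a cutoff set at the run's mean compound activation plus 3 SD, cut at about 39% in these data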
# Ga16 nonsel ag – nonselective agonism, TAAR1 counter-screen; hit rate 50% among 2,400; shares compounds with TAAR1 ag; AID 651787; CHO-Ga16 parental, Fluo-8 calcium fluorescence; normalized to maximal ATP response, DMSO zero; activation, % at 3 µM;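 active means activation above the run cutoff, the mean activation over all tested wells plus 3 SD, cut at about 12% in these data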;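 further: 0% = DMSO wells and 100% = maximal ATP response on the peak over basal ratio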
# TAAR1 desensitize – counter-screen for human TAAR1 agonists: agonists that desensitize TAAR1; hit rate 46% among 2,400; inhibition, % at 3 µM; shares compounds with TAAR1 ag; CHO RD-HGA16 hTAAR1, Fluo-8 calcium, beta-PEA response inhibition;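 active means inhibition above the run cutoff, the mean inhibition of all test compounds plus 3 SD, cut at about 49% in these data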;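 further: beta-PEA stimulus applied at its EC80; loss of beta-PEA calcium signal after compound pretreatment read as receptor desensitization; 0% = DMSO with beta-PEA at EC80 and 100% = DMSO alone without agonist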
# Ga16 nonsel ant – nonselective Ga16 antagonist in TAAR1 agonist counter-screen. hit rate 39% among 2,400. CHO-Ga16 ATP-induced calcium, Fluo-8 fluorescence. shares compounds with TAAR1 ag. inhibition, % at 3 µM. AID 651952;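 active means inhibition above the plate's mean compound inhibition plus 3 SD, computed per plate, cut at about 22% in these data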;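 further: 0% = EC80 ATP with DMSO and 100% = DMSO wells without ATP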
# * marks the source's active call; other numbers are inactive results; x = not tested or not shown.
SMILES,OX1R antag-1,CHO parental Ca,TAAR1 antag,TAAR1 ag,OX1R antag-2,GPR7 antag,TAAR1 ag conf,Ga16 nonsel ag,TAAR1 desensitize,Ga16 nonsel ant
C[C@H](O)[C@@H]1C(=O)N2CCc3ccc(-c4ccccc4)cc3[C@@H]2C[C@@H]1N(C)C(=S)Nc1ccc(F)cc1,x,x,-3,66*,x,x,70*,34*,49*,46*
COc1cc(C(C)=O)ccc1OCC(O)CN1CCN(S(=O)(=O)c2ccccc2)CC1 (configuration not stated),-17,-5,3,15,35,13,x,x,x,x
CCCn1c(NC(=O)C2COc3ccccc3O2)nc2ccccc21 (configuration not stated),-18,-16,49*,51*,21,1,7,2,8,18
COc1ccccc1N1CCN(C(=O)c2oc3ccccc3c2C)CC1,x,x,2,1,x,x,x,x,x,x
COc1cc(OC)cc(C(=O)NCC2CCN(C(=O)C(=O)c3cc4ccccc4o3)CC2)c1,x,x,-23,0,x,x,x,x,x,x
Cc1sc(NC(=O)c2ccco2)c(C(c2cccnc2)N2CCN(CCO)CC2)c1C (configuration not stated),-25,-17,-4,2,1,-10,x,x,x,x
Cc1cc(=O)oc2c3c(cc(OCC(=O)NCc4ccncc4)c12)OC(C)(C)CC3,-8,-12,-3,5,22,9,x,x,x,x
Cc1cc(C)n(-c2cc(N3CCN(C(=O)c4ccccc4C)CC3)ccc2[N+](=O)[O-])n1,-20,-6,5,9,15,0,x,x,x,x
Cc1cc(/C=C2\SC(=O)NC2=O)c(C)n1-c1ccc(N2CCOCC2)cc1,-27,-13,22,60*,16,-4,70*,34*,31,24*
CC1(C(=O)Nc2ccc3ccccc3c2)CCC(=O)N1C1CC1 (configuration not stated),x,x,-22,4,x,x,x,x,x,x
O=C(NC(=S)NNC(=O)[C@H]1C[C@@H]1c1ccccc1)c1cccc(F)c1,-7,-21,-5,77*,12,-15,74*,83*,33,30*
O=C(CNC(=O)c1ccccc1Br)N/N=C/c1ccccc1O,-11,-13,24,47*,29,-9,67*,3,40,7
Clc1ccc(CNC2CCN(Cc3ccccc3)CC2)cc1,-27,-4,-2,1,11,20,x,x,x,x
CCC(C)(C)n1nnnc1C(c1ccc(O)cc1)N1CCc2ccccc2C1 (configuration not stated),-21,5,84*,98*,7,3,93*,4,86*,15
O=C(O)/C=C/C(=O)NCCc1cccc(Cl)c1,-5,-8,76*,69*,9,-8,93*,8,96*,6
COc1ccc(NC(=O)Nc2nnc(CC(=O)NCc3ccccc3)s2)cc1,-12,2,22,44*,16,0,54*,5,32,14
Cc1cc(C)c2c(=O)n(CC(=O)Nc3ccc(Cl)cc3)sc2n1,45*,56*,80*,87*,10,-8,100*,61*,87*,68*
Cc1ccc(S(=O)(=O)N2CCN(C(=O)c3cc(C4CC4)nn3-c3ccccc3)CC2)cc1,x,x,3,0,x,x,x,x,x,x
COC(=O)c1cc2c(c3c4ccccc4n(S(=O)(=O)c4ccccc4)c13)C(=O)N(Cc1ccc(C(F)(F)F)cc1)C2,x,x,-20,0,x,x,x,x,x,x
CNc1ccc(-c2cccc(CO)c2)cn1,x,x,0,0,x,x,x,x,x,x
Cc1ccccc1NC(=S)N(C)CCc1ccccn1,-7,-8,7,58*,7,-2,61*,2,15,8
O=S(=O)(NCCc1ccccc1)c1cccc2cccnc12,-21,-12,-9,63*,18,2,78*,11,41,6
CC1Cn2c(nc(=O)c3c2NCN(CCc2ccccc2)C3)S1 (configuration not stated),6,6,4,53*,9,15,46*,6,7,3
CC(C)c1ccc(NC(=O)C2(C)Cc3c(-c4cccc(C(N)=O)c4)ccnc3O2)cc1 (configuration not stated),x,x,-17,7,x,x,x,x,x,x
Cc1ccccc1NC(=O)N1CCc2ccccc2C1,-5,-4,0,84*,8,-9,63*,0,17,5
SMILES,OX1R antag-1,CHO parental Ca,TAAR1 antag,TAAR1 ag,OX1R antag-2,GPR7 antag,TAAR1 ag conf,Ga16 nonsel ag,TAAR1 desensitize,Ga16 nonsel ant
CCCCc1c(-c2ccccc2Br)ncn1CCc1ccccc1OC,x,x,83*,70*,x,x,73*,7,82*,39*
CCc1nc2ccc(C(=O)NCCOc3ccc(OC)cc3)cn2c1N(C)Cc1ccc(OC)cc1,x,x,43,0,x,x,x,x,x,x
CSc1ccccc1OCc1cc(C(=O)NCCC2=CCCCC2)no1,-31,-6,-16,55*,38,2,38*,7,89*,58*
CC(C)COC(=O)N1CCCCC1c1cc(C(=O)N2CCOCC2)no1 (configuration not stated),x,x,-20,4,x,x,x,x,x,x
CCNC(=O)C(=O)Nc1ccc2c(c1)N(S(=O)(=O)c1cccs1)CCC2,-17,-12,-7,1,18,x,x,x,x,x
O=c1c2ccccc2oc2ccc(NCCCN3CCOCC3)cc12,-16,-11,-2,3,23,3,x,x,x,x
Cc1ccc(N2C(=O)c3cccc4c(N)ccc(c34)C2=O)c2cccnc12,74*,65*,79*,230*,2,19*,105*,126*,61*,69*
c1ccc(Oc2ccc(-c3ccnc4nc(N5CCN(c6ccccc6)CC5)nn34)cc2)cc1,-21,-14,2,5,7,-4,x,x,x,x
CCOC(=O)C(C(=O)OCC)c1cc(Br)c2noc3c2c1C(=O)c1ccccc1-3,43,39*,73*,59*,51,6,66*,62*,87*,85*
Cc1ccc(S(=O)(=O)Cc2ccc(C(=O)N3CCc4ccccc4C3)o2)cc1,-26,-8,64*,69*,9,5,48*,5,11,16

# Screens: PubChem, The Scripps Research Institute Molecular Screening Center
